Consider two compounds from PMC4124067 (International Journal of Nanomedicine, 2014).

For experiment [1], the system named is orthotopic Lewis lung carcinoma. As to conditions: cited from earlier work.
Experiment [2] concerns A549-luc-c8 human lung adenocarcinoma cells. Description: MTT cytotoxicity assay. It is filed as cell-based. The settings on record: 48 h. In outline: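 A549-luc-c8 luciferase-expressing cells grown in RPMI 1640 with 10% FBS and antibiotic at 37°C, 5% CO2. Seeded at 5,000 cells per 100 μL medium per well. Free parent drug, conjugate nanoparticles or blank nanoparticles added across a concentration series for 48 h at 37°C. MTT then added for 3 h, dye dissolved in DMSO, A570 read. IC50 taken from survival plots; blank-particle IC50 expressed at drug-equivalent dose.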
A general note: Tetrazolium assays rely on reduction of a dye to a coloured formazan, in cell work by metabolically active cells.

The test system of a further experiment is tubulin. Description: Tubulin polymerization assay. It is filed as biochemical. In outline: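 Kit-based assay: 3 mg/mL tubulin in 80 mM PIPES, pH 6.9, with glycerol, run at 37°C. Test compound at 10 and 34 μM, parent drug at 10 μM as positive control, plus untreated control. Polymerization followed as OD340, read once per minute for 60 min. Maximum rate (Vmax, mOD/min) and time to reach it taken from the curves.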

Usually IC50 stands for the point on the concentration scale where inhibition reaches its midpoint.

Read-outs that look alike come from different tables or passages of the source.

`N.N.[Cl][Pt][Cl]` [Cisplatin, cisplatin]: the therapeutic effect result was “suppressed primary lung tumor growth and lymph node metastasis” in experiment [1] (treatment starting on day 1); “failed to show any significant therapeutic effect” in experiment [1] (treatment starting on day 10).

Consider `CC(=O)O[C@H]1C(=O)[C@@]2(C)[C@H]([C@H](OC(=O)c3ccccc3)[C@]3(O)C[C@H](OC(=O)[C@H](O)[C@@H](NC(=O)c4ccccc4)c4ccccc4)C(C)=C1C3(C)C)[C@]1(OC(C)=O)CO[C@@H]1C[C@@H]2O` [PX, paclitaxel], for which the IC50 in experiment [2] came to 5.3 ± 3.2 nM. Besides, the “Vmax (maximum rate of tubulin polymerization)” value with tubulin (10 μM, 37°C, 3 mg/mL tubulin) is recorded as 29.0±0.0 mOD/min. The “time at which Vmax was reached” value in the experiment with tubulin (60 minute time course) fell in the range of 0 to 3 min.
